ChEMBL document CHEMBL1153988 (J Med Chem, 2009)
The source made the active and inactive calls. No cut-off for these calls is given here.

Tests used:
Mus musculus [1] = assay: Anticonvulsant activity in ip dosed CF1 albino mouse assessed as protection against 32 mA current-induced seizure by 6Hz psychomotor seizure test; format: functional
How it was run: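 In the 6 Hz psychomotor seizure test, male CF no. 1 albino mice (18-25 g) received the compound ip in 0.5% methylcellulose. Stimulation was at 32 or 44 mA. Doses were varied to give 3-4 points between 0% and 100% protection, and ED50 with 95% confidence interval came from probit analysis.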

Mus musculus [2] = assay: Anticonvulsant activity in CF1 albino mouse assessed as protection against scMet-induced seizures at 300 mg/kg, ip after 0.5 hrs; format: functional, organism-based; parameters: dose 300 mg/kg
How it was run: (§1)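 Adult male CF no. 1 albino mice (18-25 g) dosed intraperitoneally with compound suspended in 0.5% methylcellulose (0.01 mL/g). Convulsant challenge given subcutaneously as a 0.85% pentylenetetrazol solution in 0.9% saline. Read-out is animals protected over animals tested, with neurotoxicity scored in parallel.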

Rattus norvegicus [3] = assay: Anticonvulsant activity in albino Sprague-Dawley rat assessed as protection against maximal electroshock-induced seizures at 50 mg/kg, po after 4 hrs; format: functional, organism-based; parameters: dose 50 mg/kg
How it was run: (§2)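 Adult male Sprague-Dawley albino rats (100-150 g) dosed orally with compound suspended in 0.5% methylcellulose (0.04 mL per 10 g). Maximal electroshock challenge at the stated time. Protection is scored in 25% steps as the fraction of animals protected, with neurotoxicity recorded in parallel.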

Mus musculus [4] = assay: Anticonvulsant activity in CF1 albino mouse assessed as protection against scMet-induced seizures at 30 mg/kg, ip after 0.5 hrs; format: functional, organism-based; parameters: dose 30 mg/kg; how it was run: as §1
Mus musculus [5] = assay: Anticonvulsant activity in CF1 albino mouse assessed as protection against maximal electroshock-induced seizures at 100 mg/kg, ip after 4 hrs; format: functional, organism-based; parameters: dose 100 mg/kg
How it was run: (§3)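 Adult male CF no. 1 albino mice (18-25 g). Test compound suspended in 0.5% methylcellulose and given intraperitoneally at 0.01 mL/g body weight. Maximal electroshock challenge at the stated time. Read-out is the number of animals protected over the number tested; neurotoxicity is scored in parallel.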

Mus musculus [6] = assay: Anticonvulsant activity in CF1 albino mouse assessed as protection against scMet-induced seizures at 100 mg/kg, ip after 4 hrs; format: functional, organism-based; parameters: dose 100 mg/kg; how it was run: as §1
Rattus norvegicus [7] = assay: Anticonvulsant activity in albino Sprague-Dawley rat assessed as protection against maximal electroshock-induced seizures at 50 mg/kg, po after 30 mins; format: functional; how it was run: as §2
Mus musculus [8] = assay: Neurotoxicity in CF1 albino mouse at 30 mg/kg, ip after 0.5 hrs; format: toxicity, organism-based; parameters: dose 30 mg/kg, route intraperitoneal; conditions: in vivo
How it was run: (§4)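 Male CF no. 1 albino mice (18-25 g) received a single ip dose as a suspension in 0.5% methylcellulose. The read-out was the number of animals showing neurotoxicity (minimal motor impairment) over the number tested.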

Mus musculus [9] = assay: Neurotoxicity in CF1 albino mouse at 300 mg/kg, ip after 0.5 hrs; format: toxicity, organism-based; parameters: dose 300 mg/kg, route intraperitoneal; conditions: in vivo; how it was run: as §4
Rattus norvegicus [10] = assay: Anticonvulsant activity in albino Sprague-Dawley rat assessed as protection against maximal electroshock-induced seizures at 50 mg/kg, po after 2 hrs; format: functional; how it was run: as §2
Rattus norvegicus [11] = assay: Anticonvulsant activity in albino Sprague-Dawley rat assessed as protection against scMet-induced seizures at 50 mg/kg, po after 2 hrs; format: functional
How it was run: (§5)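 Male Sprague-Dawley albino rats (100-150 g) were given the compound orally as a suspension in 0.5% methylcellulose. Seizures were induced by subcutaneous pentylenetetrazol, dissolved in 0.9% saline as a 2.82% solution. The read-out was animals protected over animals tested.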

Mus musculus [12] = assay: Anticonvulsant activity in CF1 albino mouse assessed as protection against scMet-induced seizures at 300 mg/kg, ip after 4 hrs; format: functional, organism-based; parameters: dose 300 mg/kg; how it was run: as §1
Rattus norvegicus [13] = assay: Anticonvulsant activity in albino Sprague-Dawley rat assessed as protection against scMet-induced seizures at 50 mg/kg, po after 4 hrs; format: functional; how it was run: as §5
Mus musculus [14] = assay: Anticonvulsant activity in CF1 albino mouse assessed as protection against maximal electroshock-induced seizures at 30 mg/kg, ip after 0.5 hrs; format: functional, organism-based; parameters: dose 30 mg/kg; how it was run: as §3
Mus musculus [15] = assay: Neurotoxicity in CF1 albino mouse at 100 mg/kg, ip after 0.5 hrs; format: toxicity, organism-based; parameters: dose 100 mg/kg, route intraperitoneal; conditions: in vivo; how it was run: as §4
Mus musculus [16] = assay: Anticonvulsant activity in CF1 albino mouse assessed as protection against scMet-induced seizures at 30 mg/kg, ip after 4 hrs; format: functional, organism-based; parameters: dose 30 mg/kg; how it was run: as §1
Rattus norvegicus [17] = assay: Anticonvulsant activity in albino Sprague-Dawley rat assessed as protection against scMet-induced seizures at 50 mg/kg, po after 1 hr; format: functional; how it was run: as §5
Mus musculus [18] = assay: Anticonvulsant activity in CF1 albino mouse assessed as protection against scMet-induced seizures at 100 mg/kg, ip after 0.5 hrs; format: functional, organism-based; parameters: dose 100 mg/kg; how it was run: as §1
Mus musculus [19] = assay: Neurotoxicity in CF1 albino mouse at 300 mg/kg, ip after 4 hrs; format: toxicity, organism-based; parameters: dose 300 mg/kg, route intraperitoneal; conditions: in vivo; how it was run: as §4
Rattus norvegicus [20] = assay: Anticonvulsant activity in albino Sprague-Dawley rat assessed as protection against maximal electroshock-induced seizures at 50 mg/kg, po after 1 hr; format: functional; how it was run: as §2
Mus musculus [21] = assay: Neurotoxicity in CF1 albino mouse at 30 mg/kg, ip after 4 hrs; format: toxicity, organism-based; parameters: dose 30 mg/kg, route intraperitoneal; conditions: in vivo; how it was run: as §4
Mus musculus [22] = assay: Anticonvulsant activity in CF1 albino mouse assessed as protection against maximal electroshock-induced seizures at 300 mg/kg, ip after 4 hrs; format: functional, organism-based; parameters: dose 300 mg/kg; how it was run: as §3
Rattus norvegicus [23] = assay: Neurotoxicity in albino Sprague-Dawley rat at 50 mg/kg, po; format: toxicity, organism-based; parameters: dose 50 mg/kg, route oral; conditions: in vivo
How it was run: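 Neurotoxicity was scored in male Sprague-Dawley albino rats (100-150 g) dosed orally with a suspension in 0.5% methylcellulose. The read-out was the fraction of animals showing neurotoxicity (minimal motor impairment).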

Mus musculus [24] = assay: Anticonvulsant activity in CF1 albino mouse assessed as protection against maximal electroshock-induced seizures at 30 mg/kg, ip after 4 hrs; format: functional, organism-based; parameters: dose 30 mg/kg; how it was run: as §3
Mus musculus [25] = assay: Anticonvulsant activity in CF1 albino mouse assessed as protection against maximal electroshock-induced seizures at 100 mg/kg, ip after 0.5 hrs; format: functional, organism-based; parameters: dose 100 mg/kg; how it was run: as §3
Rattus norvegicus [26] = assay: Anticonvulsant activity in albino Sprague-Dawley rat assessed as protection against maximal electroshock-induced seizures at 50 mg/kg, po after 15 mins; format: functional; how it was run: as §2
Rattus norvegicus [27] = assay: Anticonvulsant activity in albino Sprague-Dawley rat assessed as protection against scMet-induced seizures at 50 mg/kg, po after 15 mins; format: functional; how it was run: as §5
Mus musculus [28] = assay: Anticonvulsant activity in CF1 albino mouse assessed as protection against maximal electroshock-induced seizures at 300 mg/kg, ip after 0.5 hrs; format: functional, organism-based; parameters: dose 300 mg/kg; how it was run: as §3
Mus musculus [29] = assay: Neurotoxicity in CF1 albino mouse at 100 mg/kg, ip after 4 hrs; format: toxicity, organism-based; parameters: dose 100 mg/kg, route intraperitoneal; conditions: in vivo; how it was run: as §4
Rattus norvegicus [30] = assay: Anticonvulsant activity in albino Sprague-Dawley rat assessed as protection against scMet-induced seizures at 50 mg/kg, po after 30 mins; format: functional; how it was run: as §5
Rattus norvegicus [31] = species: Rattus norvegicus; assay: Protective index, ratio of TD50 for albino Sprague-Dawley rat to ED50 for maximal electroshock-induced albino Sprague-Dawley rat seizure model; format: functional
How it was run: (§6)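 Protective index is the rat TD50 (minimal motor impairment) divided by the ED50 in the MES or sc pentylenetetrazol test. Male Sprague-Dawley rats were dosed orally in 0.5% methylcellulose, and both values came from probit analysis.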

Rattus norvegicus [32] = species: Rattus norvegicus; assay: Protective index, ratio of TD50 for albino Sprague-Dawley rat to ED50 for scMet-induced albino Sprague-Dawley rat seizure model; format: functional; how it was run: as §6

| Compound | Activity (Mus musculus [2]) | Activity (Rattus norvegicus [3]) | Activity (Mus musculus [4]) | Activity (Mus musculus [5]) | Activity (Mus musculus [6]) | Activity (Rattus norvegicus [11]) | Activity (Mus musculus [12]) | Activity (Rattus norvegicus [13]) | Activity (Mus musculus [14]) | Activity (Mus musculus [16]) | Activity (Rattus norvegicus [17]) | Activity (Mus musculus [18]) | Activity (Mus musculus [19]) | Activity (Mus musculus [22]) | Activity (Rattus norvegicus [23]) | Activity (Mus musculus [24]) | Activity (Mus musculus [25]) | Activity (Mus musculus [28]) | Activity (Mus musculus [29]) | Activity (Rattus norvegicus [30]) | also measured |
| --- | --- | --- | --- | --- | --- | --- | --- | --- | --- | --- | --- | --- | --- | --- | --- | --- | --- | --- | --- | --- | --- |
| CC[C@H](C(N)=O)N1CCCC1=O |  |  |  |  |  |  |  |  |  |  |  |  |  |  |  |  |  |  |  |  | ED50 (Mus musculus [1]): 19 mg/kg |
| CC1(C)C(C)(C)C1(C)C(N)=O | Toxic | inactive | Non-toxic | Non-toxic | Non-toxic | 25% | Non-toxic | inactive | Non-toxic | Non-toxic | 25% | Non-toxic | Non-toxic | Non-toxic | Not Active | Non-toxic | Non-toxic | Toxic | Non-toxic | inactive | Activity (Rattus norvegicus [7]): inactive; Activity (Mus musculus [8]): Non-toxic; Activity (Mus musculus [9]): Toxic; Activity (Rattus norvegicus [10]): inactive; Activity (Mus musculus [15]): Non-toxic; Activity (Rattus norvegicus [20]): inactive; Activity (Mus musculus [21]): Non-toxic; Activity (Rattus norvegicus [26]): inactive; Activity (Rattus norvegicus [27]): inactive |
| CC1(C)C(C)(C)C1(C)C(=O)O | Non-toxic | inactive | Non-toxic | Non-toxic | Non-toxic | inactive | Non-toxic | 25% | Non-toxic | Non-toxic | inactive | Non-toxic | Non-toxic | Non-toxic | Not Active | Non-toxic | Non-toxic | Toxic | Non-toxic | inactive | Activity (Rattus norvegicus [7]): inactive; Activity (Mus musculus [8]): Non-toxic; Activity (Rattus norvegicus [10]): inactive; Activity (Mus musculus [15]): Non-toxic; Activity (Rattus norvegicus [20]): inactive; Activity (Mus musculus [21]): Non-toxic; Activity (Rattus norvegicus [26]): inactive; Activity (Rattus norvegicus [27]): inactive |
| CC1(C)C(C(=O)NC(N)=O)C1(C)C [2,2,3,3-TETRAMETHYLCYCLOPROPANECARBONYLUREA] |  |  |  |  |  |  |  |  |  |  |  |  |  |  |  |  |  |  |  |  | PI (Rattus norvegicus [31]): 18.5; PI (Rattus norvegicus [32]): 5.9 |
| CNC(=O)C1(F)C(C)(C)C1(C)C | Non-toxic |  | Non-toxic | Non-toxic | Non-toxic | inactive | Non-toxic | inactive | Non-toxic | Non-toxic | inactive | Toxic | Non-toxic | Non-toxic | 100% | Non-toxic | Non-toxic | Toxic | Non-toxic | inactive | Activity (Mus musculus [9]): Toxic; Activity (Rattus norvegicus [27]): inactive |
| CC1(C)C(C)(C)C1(F)C(=O)O | Toxic | inactive | Non-toxic | Non-toxic | Non-toxic | inactive | Non-toxic | inactive | Non-toxic | Non-toxic | inactive | Non-toxic | Non-toxic | Non-toxic | Not Active | Non-toxic | Non-toxic | Non-toxic | Non-toxic | inactive | Activity (Rattus norvegicus [7]): inactive; Activity (Mus musculus [8]): Non-toxic; Activity (Mus musculus [9]): Toxic; Activity (Rattus norvegicus [10]): inactive; Activity (Rattus norvegicus [20]): inactive; Activity (Mus musculus [21]): Non-toxic; Activity (Rattus norvegicus [26]): inactive |
